This is a sample that favours compounds with a hit; in the whole collection about 27% have one here.
HIV Rev-RRE inh – inhibitors of HIV-1 Rev-RRE RNA interaction. hit rate 0.79% among 97,000. P05866. inhibition, % at 8 µM. AID 704. Rev peptide-RRE RNA binding, FRET;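 active = inhibition above the screen-wide mean plus 3 SD, cut at about 35% in these data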;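 also: 0% = median DMSO wells and 100% = median Neomycin B control wells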
Target sequence (P05866 whole entry, looked up): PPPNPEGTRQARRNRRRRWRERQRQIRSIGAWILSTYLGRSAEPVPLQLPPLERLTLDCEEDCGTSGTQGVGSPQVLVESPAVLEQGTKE
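Test system: Cy5-tagged RRE RNA duplex with fluorescein-tagged Rev peptide | Read-out: % inhibition of FRET ratio versus controls | Probe or stimulus: Labelled Rev peptide | Incubation: 5 min RNA-compound premix plus 15 min binding step, 25 °C | Technique: FRET fluorescence readout | Benchmarks: DMSO low control, neomycin B high control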
Cav32 inh – human Cav3.2 channel inhibition, primary screen | B-score at 10 µM | hit rate 4% among 100,000 | Cav3.2-expressing cells, Fluo-4 calcium fluorescence FDSS; hits give low values | O95180 | AID 449739;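 active = single-dose well whose peak fluorescence ratio is a statistical outlier from its plate by either plate-standardised score or position-corrected B-score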
CYP2C9 activ – increases human cytochrome P450 2C9 activity; P11712; recombinant CYP2C9, luciferin-H conversion, luminescence; hits give high values; factor 1 = untreated enzyme, 0 = blocked; activation factor at 5 µM; hit rate 1.4% among 96,000; AID 1024;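 active = activation factor of 2 or more for CYP2C9 at a 5 µM dose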;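 also: 0 = sulfaphenazole-blocked wells and 1 = vehicle-only wells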
Target sequence (P11712 whole entry, looked up): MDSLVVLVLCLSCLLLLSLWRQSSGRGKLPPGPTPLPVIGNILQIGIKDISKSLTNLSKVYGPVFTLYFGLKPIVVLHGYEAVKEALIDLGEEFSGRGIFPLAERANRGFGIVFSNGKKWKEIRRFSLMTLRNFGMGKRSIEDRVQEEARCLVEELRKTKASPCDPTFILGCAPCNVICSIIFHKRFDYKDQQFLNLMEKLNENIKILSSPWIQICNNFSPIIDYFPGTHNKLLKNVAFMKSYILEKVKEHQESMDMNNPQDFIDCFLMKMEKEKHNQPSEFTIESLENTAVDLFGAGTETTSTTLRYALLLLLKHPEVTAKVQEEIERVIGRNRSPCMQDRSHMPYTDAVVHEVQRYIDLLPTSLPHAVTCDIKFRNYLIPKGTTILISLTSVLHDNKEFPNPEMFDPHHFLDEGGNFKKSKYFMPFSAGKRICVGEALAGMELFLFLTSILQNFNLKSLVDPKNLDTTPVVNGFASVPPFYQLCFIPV
CYP2C19 act – cytochrome P450 2C19 (human) activation; P33261; recombinant CYP2C19, luciferin-H EGE luminescence; hits give high values; 0 = fully inhibited enzyme, 1 = untreated enzyme; AID 1025; 96,000 tested, under 10 active; activation factor at 5 µM;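 active = activation factor of at least 2 at 5 µM in the primary screen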;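 also: 0 = wells with 2.5 mM tranylcypromine and 1 = vehicle-only wells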
CYP2C9 inh – inhibitors of human CYP2C9; P11712; CYP2C9 Supersomes, luciferin-H conversion, luminescence; inhibition, % at 5 µM; hit rate 20% among 96,000; AID 777;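 active = blocking of liver enzyme CYP2C9 beyond about 50% at 5 µM, limit read from the data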
CYP2C19 inhib – inhibitors of human CYP2C19 | P33261 | CYP2C19 Supersomes, luciferin-H EGE luminescence, 30 min | inhibition, % at 5 µM | hit rate 21% among 96,000 | AID 778;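 active = CYP2C19 inhibition above a set limit at 5 µM in the primary screen, cut at about 50% in these data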;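 also: plate controls were negative control wells for no effect and 2.5 mM tranylcypromine positive control for full effect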
Numbers without * were called inactive; x = not tested or not shown.

SMILES	HIV Rev-RRE inh	Cav32 inh	CYP2C9 activ	CYP2C19 act	CYP2C9 inh	CYP2C19 inhib
CSc1nc(C2CC2)cc(-c2cccs2)c1C#N	4	0.24	1.2	0.9	-16	5
COc1cc(N)n(S(=O)(=O)c2ccc(C)cc2)n1	x	0.33	x	x	x	x
CCN(CC)C(=O)C1CCCN(C(=O)Nc2ccc3nsnc3c2)C1 (configuration not stated)	5	-0.018	0.8	0.4	25	59*
Cc1noc(NS(=O)(=O)c2ccc(N/C=C/C(=O)c3cccnc3)cc2)c1C	x	1.8	1.1	1.1	-9	-10
CCn1c(SCC(=O)Nc2nccs2)nnc1-c1ccc(S(=O)(=O)N2CCCCCC2)cc1	6	-0.97	0.5	0.8	52*	17
COc1ccc(S(=O)(=O)N2CCCCCC2)cc1C(=O)OCC(=O)NC(N)=O	9	1	0.8	0.9	21	10
Cc1ccc2nc(SCC(=O)Nc3c(C)n(C)n(-c4ccccc4)c3=O)[nH]c2c1	8	0.53	0.9	1.1	6	-8
O=C(c1ccccc1)N1CCC(c2nc3c(nnn3Cc3ccco3)c(=O)[nH]2)CC1	9	1.1	0.5	0.9	53*	14
CCOc1ccc2[nH]c(=O)c(CN(CC3CCCN3CC)C(=O)NCc3ccccc3)cc2c1 (configuration not stated)	x	-0.62	0.8	0.8	20	19
COc1cccc(-c2nnc(NC(=O)c3ccc(S(=O)(=O)N4CCOCC4)cc3)o2)c1	-3	-1.4	0.9	1	7	-2
O=C(COC(=O)c1ccccc1NC(=O)c1ccco1)NCc1ccc2c(c1)OCO2	4	0.21	0.5	0.9	47	12
COc1ccccc1N(CC(=O)NCCc1ccccc1)S(C)(=O)=O	5	0.42	0.8	0.6	18	38
CSCCC(NC(=O)c1ccc(Cl)cc1)C(=O)NC(C)(C)C (configuration not stated)	4	-1.1	0.4	0.6	62*	44
COC(=O)CSc1nc(-c2ccccc2)c2c(c1C#N)CCCC2	22	-2.8	0.3	0	69*	97*
CCCC(=O)C1=C(O)C(C(=O)OC)C(C)(C)CC1=Nc1ccccc1 (configuration not stated)	4	x	0.2	0.1	82*	87*
c1coc(CNc2nc3ccccc3n2CCN2CCOCC2)c1	2	1.3	0.7	0.6	26	37
Cc1ccc(NC(=O)c2cc(S(=O)(=O)N3CCCCC3)ccc2N2CCOCC2)cc1F	2	-3.3	0.3	1.1	68*	-7
CSc1cccc(NC(=O)CN(Cc2ccc(Cl)cc2)S(C)(=O)=O)c1	11	-3.4*	0.1	0.1	92*	92*
O=c1c2sc3nc(N4CCOCC4)c4c(c3c2ncn1CCc1ccccc1)CCCC4	10	x	0.4	0.5	61*	52*
Cc1[nH]c2ccccc2c1C(=O)CSc1nc2cc(S(=O)(=O)N3CCCCC3)ccc2o1	6	-3.6	0.1	0.4	90*	60*
Cc1cc2c(c(=O)o1)C(Cc1ccccc1)C(C#N)=C(N)O2 (configuration not stated)	10	0.43	0.4	0.1	63*	86*
COc1ccc(C(=O)NC(=S)Nc2ccc([N+](=O)[O-])cc2C)cc1OC	-5	-0.06	0.8	1	19	0
CCN(CC)C(=O)c1sc(NC(=O)c2cc(-c3ccc(C)s3)nc3ccccc23)c(C(=O)OC)c1C	-2	-1.5	0.5	1	51*	-1
COC(=O)c1ccc(CSc2ccc3nnc(-c4cccc(F)c4)n3n2)o1	6	1.2	0.2	0.6	83*	37
CCCC(=O)Nn1cnc2c(c1=O)C1(CCCCC1)Cc1ccccc1-2	8	-1.5	0.4	0.5	64*	50*
SMILES	HIV Rev-RRE inh	Cav32 inh	CYP2C9 activ	CYP2C19 act	CYP2C9 inh	CYP2C19 inhib
CCCCOC(=O)Nc1cc(C)c(Cl)cc1OC	12	1.2	0.8	0.9	23	8
CN1CCc2nc(SCc3ccc(Cl)cc3)c(C#N)c(-c3cccs3)c2C1	40*	-2.1	x	x	x	x
c1ccc(C2OC3c4cccc5cccc(c45)C3N2c2ccccc2)cc1 (configuration not stated)	6	-2.7	x	x	x	x
Cn1c(SCC(=O)c2ccc3c(c2)OCCO3)nnc1C1CC1	0	0.00014	x	x	x	x
COc1ccc(-c2nc(-c3ccccc3)nc(Cl)c2C#N)cc1	0	1.1	0.7	0.9	25	7
COc1ccc(N=c2oc3c(OC)cccc3cc2C(=O)NCc2ccco2)cc1OC	x	-1.9	0.3	0.5	72*	50*
Cc1ccc(CCNC(=O)C23CN(Cc4ccccc4)CC2C(c2ccc([N+](=O)[O-])cc2)=NO3)cc1 (configuration not stated)	5	-1.9	1	0.7	3	34
CC1(C)CC(=O)c2cc(OCC(=O)N3CCN(c4ccccc4F)CC3)ccc2O1	x	-2	0.5	0.3	49	68*
COc1ccc(CCNC(=O)c2c(O)c3c([nH]c2=O)CCCC3)cc1OC	3	0.53	x	x	x	x
COc1ccc(F)cc1S(=O)(=O)N1CC(C)CC(C)C1 (configuration not stated)	5	-1.5	0.8	0.4	23	65*
COc1cccc(-c2nnn(CC(C)=O)n2)c1	2	-0.033	x	x	x	x
O=C(CSC(=S)N1CCCCC1)Nc1nc(-c2ccccc2)c(-c2ccccc2)o1	4	-4*	1	0.7	-1	26
Clc1cccc(NCc2nnc(SCc3ccccc3)o2)c1	10	-2.3	0.2	0.2	83*	82*
Cc1nn(Cc2n[nH]c(=S)n2Cc2ccccc2)c(C)c1Cl	2	-0.37	0.8	0.5	21	53*
Cc1ccc(-n2c(N)c(C(=O)N3CCCCC3)sc2=S)cc1	-1	0.074	0.7	0.3	26	67*
Cc1nn(C(=O)c2ccc3c(c2)OCO3)c(N)c1-c1ccccc1	8	-0.98	0.5	1.1	53*	-9
O=C(COc1ccc(Cl)cc1)N/N=C/CCc1ccccc1	5	0.17	1	0.5	0	52*
CCCCNC(=O)c1onc(CSc2ccc(Cl)cc2)c1C(=O)NCCCC	x	-0.9	x	x	x	x
Cc1ccc(NC(=O)COc2ccc(C(=O)NCCc3ccccc3)cc2)cc1	-2	-1.5	x	x	x	x
CCCCN(Cc1ccco1)C(=O)Cn1ncc2c(=O)oc3ccc(C)cc3c21	6	0.23	0.8	0.7	20	29
Cn1c(=O)[nH]c(=O)c2c1nc(N1CCC(Cc3ccccc3)CC1)n2Cc1ccccc1	7	-0.79	0.8	0.7	23	29
CCN(CC)S(=O)(=O)c1ccc(NC(=O)Cn2cnc3ccccc3c2=O)cc1	10	-0.8	0.3	0.6	67*	44
CS(=O)(=O)N(CC(=O)Nc1ccc2c(c1)OCCO2)c1ccc2c(c1)OCO2	1	-0.63	0.4	0.1	58*	88*
CC(c1ccccc1)N1C(=O)c2ccc(C(=O)NCc3ccco3)cc2C1=O (configuration not stated)	7	-3.9*	x	x	x	x
CC(C)(C)c1nc2ccccc2c2nnc(SCC(=O)Nc3nccs3)n12	-5	0.58	1	0.8	-3	15

Screening results: PubChem BioAssay, several laboratories
